pIC50: −log10 of the molar value.
Tests used:
[1] = Cytotoxicity against human CNE2 cells after 48 hrs by MTT assay; format: functional, cell-based, CNE-2; conditions: for pIC50: Homo sapiens, CNE-2, 48 h, read-out: IC50; for IC50: cne-2
In short: (§1)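 Human cells (GLC-82 lung adenocarcinoma; CNE2 nasopharyngeal carcinoma) were seeded at 1×10⁴ per well and incubated overnight. They were then exposed for 48 h to increasing compound concentrations (0–100). MTT (5 mg/mL stock) was added for 4 h at 37 °C, and unconverted MTT was removed before plate-reader absorbance. Runs were in quadruplicate, with viability as % of untreated control. IC50 is the concentration reducing mean viability to 50%.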

[2] = Cytotoxicity against human GLC82 cells after 48 hrs by MTT assay; format: functional, cell-based; conditions: for pIC50: Homo sapiens, GLC82, 48 h, read-out: IC50; for IC50: glc82; in short: as §1

| Compound | pIC50 [1] | pIC50 [2] | IC50 [1] | IC50 [2] |
| --- | --- | --- | --- | --- |
| CC(=O)Nc1c(C)cc(C)c2c1C(=O)C(=O)c1c(-c3ccc(Cl)cc3)coc1-2 | 5.04 | 5.22 |  |  |
| CC(=O)Nc1c(C)cc(C)c2c1C(=O)C(=O)c1c(-c3ccc(Cl)cc3)csc1-2 | 5.17 | 5.12 |  |  |
| Cc1cc(C)c2c(c1)C(=O)C(=O)c1c(-c3ccc(F)cc3)coc1-2 |  |  | ND(Insoluble) | ND(Insoluble) |
| O=C1C(=O)c2c(-c3ccccc3)csc2-c2ccccc21 |  | 4.70 |  |  |
| O=C1C(=O)c2c(-c3ccc(Cl)cc3)coc2-c2cccc(N3C(=O)CCC3=O)c21 | 5.70 | 5.80 |  |  |
| CC(=O)Nc1c(C)cc(C)c2c1C(=O)C(=O)c1c(-c3ccccc3)csc1-2 | 5.39 | 5.30 |  |  |
| Cc1cc(C)c2c(c1)C(=O)C(=O)c1cc(C)oc1-2 |  |  | ND(Insoluble) | ND(Insoluble) |
| CC(=O)Nc1c(C)cc(C)c2c1C(=O)C(=O)c1c(-c3ccc(C)cc3)coc1-2 | 5.25 | 5.02 |  |  |
| CC(=O)Nc1c(C)cc(C)c2c1C(=O)C(=O)c1c(-c3ccc(C)c(C)c3)coc1-2 |  |  | ND(Insoluble) | ND(Insoluble) |
| CC(=O)Nc1c(C)cc(C)c2c1C(=O)C(=O)c1c(-c3ccccc3C)csc1-2 | 5.38 |  |  |  |
| Cc1cc(C)c2c(c1)C(=O)C(=O)c1c(-c3ccccc3)coc1-2 | < 4.60 | < 4.60 |  |  |
| CC(=O)Nc1c(C)cc(C)c2c1C(=O)C(=O)c1c(-c3ccc(F)cc3)coc1-2 |  | 5.05 |  |  |
| CC(=O)Nc1c(C)cc(C)c2c1C(=O)C(=O)c1c(-c3ccc(F)cc3)csc1-2 | 5.34 | 5.41 |  |  |
| CC(=O)Nc1c(C)cc(C)c2c1C(=O)C(=O)c1c(-c3ccccc3)coc1-2 | 5.32 | 5.14 |  |  |
| Cc1cc(C)c2c(c1)C(=O)C(=O)c1c(-c3ccc(C)c(C)c3)coc1-2 |  |  | ND(Insoluble) | ND(Insoluble) |
| Cc1ccc(-c2coc3c2C(=O)C(=O)c2cc(C)cc(C)c2-3)cc1 | 4.63 | 4.92 |  |  |
| Cc1cc(C)c2c(c1)C(=O)C(=O)c1c(-c3ccc(Cl)cc3)coc1-2 |  |  | ND(Insoluble) | ND(Insoluble) |
| CC[C@@]1(O)C(=O)OCc2c1cc1n(c2=O)Cc2cc3cc(O)ccc3nc2-1 [HYDROXYCAMPTOTHECIN] | 6.43 | 5.96 |  |  |
